High-throughput results deposited in PubChem by several laboratories.
Only some compounds are listed: those with a hit (about 1.9% of all), similar ones and a draw of the others.
Hck-Nef inh – blocks Nef-activated human Hck kinase; inhibition, % at 20 µM; Recombinant Hck-YEEI plus Nef, Z-Lyte FRET kinase assay; AID 463187; hit rate 0.68% among 220,000; P08631;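 active = Hck-Nef kinase inhibition above about 50%, limit read from the data; inactive = inhibition below that limit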;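 also: 0% = DMSO with Hck plus Nef and 100% = Hck alone without Nef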
Runt-CBFb FRET – inhibitors of human RUNX1 Runt domain binding to CBFb; Q01196+Q13951; Cerulean-Runt/Venus-CBFb FRET ratio 530/480, 1 h; inhibition, % at 20 µM; hit rate 0.46% among 220,000; AID 1496;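 active = inhibition over about 50% at 20 µM in the single-dose screen, limit read from the data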;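 also: 0% = DMSO wells and 100% = excess unlabeled CBFb competitor control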
Target sequence (Q01196 whole entry, looked up, the tested form may be a part): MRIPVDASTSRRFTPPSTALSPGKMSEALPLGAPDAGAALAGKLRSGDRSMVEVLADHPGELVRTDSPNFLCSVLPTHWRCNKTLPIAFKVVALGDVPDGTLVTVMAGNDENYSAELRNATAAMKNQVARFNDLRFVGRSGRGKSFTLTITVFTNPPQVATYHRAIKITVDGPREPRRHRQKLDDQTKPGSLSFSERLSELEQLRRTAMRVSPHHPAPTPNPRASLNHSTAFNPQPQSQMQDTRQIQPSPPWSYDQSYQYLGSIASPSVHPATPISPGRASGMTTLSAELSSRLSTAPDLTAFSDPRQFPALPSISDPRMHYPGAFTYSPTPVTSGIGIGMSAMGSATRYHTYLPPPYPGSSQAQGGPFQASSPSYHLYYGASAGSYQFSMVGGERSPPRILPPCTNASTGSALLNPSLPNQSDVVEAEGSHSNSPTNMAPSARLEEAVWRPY
Target sequence (Q13951 whole entry, looked up, the tested form may be a part): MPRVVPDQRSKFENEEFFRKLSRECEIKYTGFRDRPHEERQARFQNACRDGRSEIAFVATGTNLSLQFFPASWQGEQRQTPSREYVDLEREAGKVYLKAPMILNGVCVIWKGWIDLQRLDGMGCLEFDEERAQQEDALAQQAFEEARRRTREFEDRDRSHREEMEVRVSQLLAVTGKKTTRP
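test system = Cerulean-Runt domain fusion protein, energy donor | probe or stimulus = Venus-CBFb binding partner, 100 nM | incubation = two 1 h room-temperature incubations shielded from light | detection = fluorescence energy transfer, 422 nm excitation, 530/480 nm emission | measure = loss of energy transfer signal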
RanGTP-Impb inh – disruptors of Ran-importin-beta complex formation – biochemical, FRET, CFP-Ran, YFP-importin-beta, homogeneous, primary screen; hit rate 1.1% among 300,000; cell-free CFP-Ran/YFP-importin-beta FRET ratio; inhibition, % (concentration not given with the values);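 active = more than half of the replicate wells show a fall in the fluorescence ratio signal beyond about 16%, limit read from the data, passing the limit was not always enough; inconclusive = exactly half of the replicate wells pass the set limit; inactive = fewer than half of replicates pass the limit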;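 also: 0% = DMSO wells and 100% = Ran loaded with GDP instead of GTP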
Runt-SMMHC FRET – inhibitors of human RUNX1 Runt domain binding to CBFb-SMMHC. AID 1434. inhibition, % at 20 µM. Q01196+Q13951. hit rate 0.74% among 220,000. Cerulean-Runt/Venus-CBFb-SMMHC FRET ratio 530/480, 1 h;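 active = mean inhibition across duplicate retests at 20 µM reaching about 50%, limit read from the data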;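 also: 0% = DMSO wells and 100% = wells with excess untagged CBFb-SMMHC; inhibitors lower the FRET ratio by blocking Runt binding to CBFb-SMMHC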
TbHK1 inh – T. brucei hexokinase 1 inhibition. recombinant TbHK1, G6PDH-coupled NADH A340. inhibition, % at 10 µM. hit rate 0.11% among 220,000. AID 1430;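 active = inhibition of 50% or more in the single-dose primary screen; inactive = inhibition below 50%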
Runt-CBFb TRFRET – disrupts human RUNX1 Runt domain binding to CBFb. AID 1502. inhibition, % at 20 µM. shares compounds with Runt-CBFb FRET. TR-FRET RUNX1 Runt domain-CBFb binding. hit rate 20% among 480; in the data active = inhibition above about 40%
Starred values were filed as active, the others as inactive; i = inactive; ? = inconclusive; / = no result given.

SMILES | Hck-Nef inh | Runt-CBFb FRET | RanGTP-Impb inh | Runt-SMMHC FRET | TbHK1 inh | Runt-CBFb TRFRET
CCOC(=O)N/N=C/c1ccc(N(CC)CC)cc1O | 7.4 | 2.1 | 3.5 | 1.2 | -48.9 | /
CC(C)C(=O)N(c1ccc2oc(=O)sc2c1)S(=O)(=O)c1ccccc1 | -2.0 | 57.5* | 2.2 | 63.1* | -2.2 | 18.7
COc1ccc(C(C)=O)cc1Cn1cnc2c(cnn2C)c1=O | -1.1 | -2.1 | 8.2 | 2.4 | 8.2 | /
O=C(O)CSc1c2c(nc3cc(C(=O)N4CCOCC4)ccc13)CCCC2 | 0.2 | 58.7* | 30.8* | 101.7* | -17.9 | 30.7
CN1CCc2cccc3c2[C@H]1Cc1ccc(O)c(O)c1-3 | 3.9 | 73.3* | 3.2 | / | 15.8 | 36.1
CCOC(=O)c1sc(CS(=O)(=O)c2ccc(Cl)cc2)nc1C | 15.8 | 1.6 | 8.1 | -11.1 | -9.3 | /
CCOC(=O)c1c(/N=C/N(C)C)sc(/C=N/Nc2ccccc2)c1-c1ccccc1 | 9.2 | 70.8* | -14.5 | 131.0* | -7.9 | -12.5
CCn1cc(C(=O)NCc2cccnc2)c(=O)c2cc(F)c(N3CCN(C(=O)c4ccco4)CC3)cc21 | -2.2 | 0.8 | 5.4 | 3.1 | -18.2 | /
CCCCCn1c(=O)[nH]c2cc(C(=O)NCCCN3CCCCC3CC)ccc2c1=O (stereo not drawn) | / | / | -5.0 | / | / | /
Cc1ccc(NC(=O)CSc2nnc(CNC(=O)c3ccco3)n2C)cc1 | / | / | 3.1 | / | / | /
S=C1Cc2ccccc2N1 | -17.1 | 50.6* | -0.1 | 9.7 | -6.0 | 3.7
O=c1c2ccccc2sc2ccc(Cl)cc12 | 8.1 | 69.3* | 20.5* | 127.6* | 7.8 | i
O=C1CCCC2=C1C(c1ccc(O)c(O)c1)c1c(ccc3ncccc13)N2 (stereo not drawn) | 21.6 | 51.1* | 5.5 | 40.7 | -11.0 | 44.1*
CCCC(=O)N(c1ccc2oc(=O)sc2c1)S(=O)(=O)c1cccs1 | 2.8 | 62.8* | / | 31.5 | 2.4 | 10.0
CC(C)C(=O)NC(Nc1cccc2cccnc12)C(Cl)(Cl)Cl (stereo not drawn) | 3.7 | 78.8* | 0.7 | 2.9 | -1.8 | 48.0*
Cc1ccc(S(=O)(=O)N(C(=O)c2ccco2)c2cc3sc(=O)oc3c3ccccc23)cc1 | 0.5 | 11.4 | 1.9 | 36.8 | 20.3 | /
S=c1nc(-c2cc(Cl)ccc2Cl)[nH][nH]1 | -2.8 | 56.9* | -1.7 | 40.1 | -0.7 | -18.8
Cc1ccc2nnnc(-c3ccccc3)c2c1 | -0.6 | -0.6 | -2.3 | 0.1 | -1.0 | /
Cc1cc(C(C)C)n2c(nc3ccccc32)c1C#N | -16.8 | 5.5 | ? | 7.8 | -3.7 | /
CC(C)N1CC(C(=O)Nc2cccc([N+](=O)[O-])c2)CC1=O (stereo not drawn) | / | / | -0.1 | / | / | /
COc1ccc(CCN(C)CC(=O)Nc2cc(C)nc3ccccc23)cc1OC | 30.5 | 3.4 | 4.1 | 3.0 | -13.0 | /
CCOC(=O)c1c(-c2ccccc2)oc2ccc(OC(C)=O)cc12 | 0.6 | 51.6* | -2.4 | -1.4 | -0.7 | 29.2
C=CCN(CC=C)CCOc1ccc2ccccc2c1 | 1.7 | -1.5 | ? | -0.9 | 2.5 | /
CNC(=O)/C(C#N)=C/c1c(N(Cc2ccccc2)Cc2ccccc2)nc2ccccn2c1=O | 0.1 | 62.6* | 0.9 | 89.5* | -17.7 | 3.2
Cc1ccc(-n2c(-c3cccs3)nc3nc4ccccc4nc32)cc1 | 5.0 | -0.2 | 0.8 | -86.4 | -7.4 | /
SMILES | Hck-Nef inh | Runt-CBFb FRET | RanGTP-Impb inh | Runt-SMMHC FRET | TbHK1 inh | Runt-CBFb TRFRET
COc1ccc(OC)c(S(=O)(=O)N(C(C)=O)c2ccc3oc(=O)sc3c2)c1 | 18.7 | 66.6* | -1.0 | / | 1.0 | 12.5
C/C=C(\C)C(=O)N1CC2(CC(c3cccc(NC(=O)CC(c4ccccc4)c4ccccc4)c3)=NO2)C[C@H]1C(N)=O (stereo partly drawn) | 25.3 | 2.6 | 4.4 | -8.5 | -15.7 | /
CN(C)S(=O)(=O)c1ccc(=S)[nH]c1 | 0.8 | 50.3* | 0.5 | 42.9 | -9.6 | -60.8
NS(=O)(=O)c1ccc(NC(=S)N2CCN(c3cccc(Cl)c3)CC2)cc1 | 0.8 | 52.4* | -1.4 | 35.8 | -1.7 | 57.7*
O=C(O)c1ccccc1SC1CC(=O)N(c2cccc3ccccc23)C1=O (stereo not drawn) | 22.8 | 52.8* | / | 20.0 | -4.4 | 47.2*
CCC12OC(=N)C(C#N)(C1C)C(C#N)(C#N)C(c1ccccc1)O2 (stereo not drawn) | 1.8 | 58.0* | 21.3* | 88.0* | -8.1 | 41.0*
Oc1ccc(O)c(Cc2nc3ccccc3s2)c1 | 9.5 | 50.7* | 1.0 | 9.6 | 3.6 | 43.4*
COc1ccccc1/C=N/n1c(N)c(C(=O)NC2CCCCC2)c2nc3ccccc3nc21 | 11.4 | -1.3 | / | -4.5 | -22.9 | /
CCCCC(Br)C(=O)Nc1ccc(S(=O)(=O)Nc2cc(C)nc(C)n2)cc1 (stereo not drawn) | / | / | -0.2 | / | / | /
COc1ccc(Cc2nc3ccc(C(=O)NC(C)c4cnn(C)c4)cc3o2)cc1 (stereo not drawn) | / | / | 4.5 | / | / | /
Cc1ccc(C2(c3ccc(C)cc3)CC2C(=O)Nc2ccc([N+](=O)[O-])cc2O)cc1 (stereo not drawn) | 0.7 | 1.8 | -2.5 | -0.2 | -6.5 | /
CC(OC(=O)C1=Cc2ccccc2OC1)C(=O)NC(C)(C)C (stereo not drawn) | 12.0 | -1.4 | ? | -4.1 | -13.5 | /
CCn1c(O)c(C=Nc2ccccc2)sc1=O | 14.7 | 5.8 | 0.9 | 46.8 | -8.5 | /
COc1ccc(C(=O)Oc2ccc3oc(=O)sc3c2)cc1 | 2.1 | 64.8* | 1.4 | 39.9 | -3.5 | 0.1
COc1ccc(-c2nnc(S/C(=C/c3ccc(Cl)cc3)C(=O)O)o2)cc1 | 25.4 | 3.0 | ? | -4.1 | -7.5 | /
COc1ccc(N2CCN(C(=O)c3c(C)nn(-c4ccccc4)c3C)CC2)cc1 | 0.5 | -1.5 | -0.2 | -5.4 | 37.9 | /
N#CC1=C(SCC(N)=O)NC2=C(C(=O)c3ccccc32)C1c1ccc(Cl)cc1 (stereo not drawn) | 3.2 | -7.9 | 3.8 | -14.9 | -0.3 | /
Cc1nnc(Sc2cc(NCCO)c([N+](=O)[O-])c3nonc23)s1 | -9.2 | 52.2* | -0.6 | 31.3 | -10.6 | 26.9
CN1c2ccsc2C(O)=C(C(=S)Nc2ccccc2)S1(=O)=O | -0.4 | 52.6* | 89.0* | 91.3* | -46.6 | 33.8
Cc1cccc(-n2c(O)c(C=Nc3cc(O)ccc3C)c3ccccc3c2=O)n1 | 0.3 | -23.8 | -2.0 | -30.0 | -8.3 | /
CCOC(=O)C1=C(C)OC(N)=C(C#N)C1c1cccs1 (stereo not drawn) | -4.5 | 1.6 | 5.1 | -3.6 | -17.6 | /
Cc1cc(C)n2nc3nc4c(cc3c2n1)CCCC4 | 15.7 | 65.0* | 5.1 | / | -23.9 | 62.8*
CC1(C)CC(=O)C2=C(C1)Nc1[nH]c(=S)[nH]c(=O)c1C2c1ccccc1 (stereo not drawn) | 0.0 | 50.2* | 3.8 | 59.1* | -13.5 | 12.3
COc1ccc(Cl)cc1N1C(=O)/C(=C\c2sccc2C)N=C1SCC(=O)NC1CC1 | 2.7 | -5.5 | 3.3 | -3.4 | -19.7 | /
O=C1C=CC(=O)N1N(c1ccccc1)c1ccccc1 | -3.6 | 71.7* | 1.2 | / | 10.8 | -19.9
